{"data": "Measured values gathered from unrelated publications", "cell line": "HepG2", "observed": "cell growth or viability", "note": "Lines come from different studies, so protocols differ."}
{"SMILES": "CC(=O)Nc1ccc(Oc2nnc(-c3ccc(Cl)cc3)c3ccccc23)cc1", "technique": "MTT", "concentration": "2.5 µM", "measurement": "cell death", "value": "93.5%"}
{"SMILES": "CC(=O)c1nn(-c2ccc(C)cc2)/c(=N/N=C(\\C)c2ccc(NC(=O)c3ccccc3)cc2)s1", "technique": "MTT", "concentration": "0.156 µM", "measurement": "viability", "value": "28.5%"}
{"SMILES": "CC(=NNC(=O)c1ccncc1)c1ccc(Nc2nnc(-c3ccc(Cl)cc3)c3ccccc23)cc1", "technique": "MTT", "concentration": "2.5 µM", "time": "24 h", "measurement": "viability", "value": "3.92%"}
{"SMILES": "Cc1ccc(-c2cc(-c3ccc(Cl)cc3)c3c(=O)n(C)c(=O)n(C)c3n2)cc1", "technique": "MTT", "time": "48 h", "measurement": "IC50", "value": "7.42 µM"}
{"SMILES": "CC(=O)Nc1ccc(/C(C)=N/N=c2\\sc(C(C)=O)nn2-c2ccc(C)cc2)cc1", "technique": "MTT", "concentration": "1.25 µM", "measurement": "viability", "value": "99.8%"}
{"SMILES": "O=C(Nc1ccccc1)Nc1ccc(Oc2nnc(-c3ccc(Cl)cc3)c3ccccc23)cc1", "technique": "MTT", "concentration": "0.312 µM", "time": "24 h", "measurement": "viability", "value": "7.03%"}
{"SMILES": "COc1ccc(-c2cc(-c3ccc(Br)cc3)c3c(=O)[nH]c(=O)[nH]c3n2)cc1", "technique": "MTT", "time": "48 h", "measurement": "IC50", "value": "11.2 µM"}
{"SMILES": "CN(C)c1cc(NC(=O)c2ccccn2)c(O)c2c1C[C@H]1C[C@H]3[C@H](N(C)C)C(O)=C(C(N)=O)C(=O)[C@@]3(O)C(O)=C1C2=O", "technique": "ATP luminescence", "time": "72 h", "measurement": "IC50", "value": "187 µg/mL"}
{"SMILES": "O=C(Nc1ccc(Oc2nnc(-c3ccc(Cl)cc3)c3ccccc23)cc1)c1cccc([N+](=O)[O-])c1", "technique": "MTT", "concentration": "5 µM", "time": "24 h", "measurement": "viability", "value": "5.16%"}
{"SMILES": "CN(C)c1cc(NC(=O)Cc2cscn2)c(O)c2c1C[C@H]1C[C@H]3[C@H](N(C)C)C(O)=C(C(N)=O)C(=O)[C@@]3(O)C(O)=C1C2=O", "technique": "ATP luminescence", "time": "72 h", "measurement": "IC50", "value": "75.8 µg/mL"}
{"SMILES": "CC(=NNC(=O)COc1ccc2c(C)c(Cc3ccccc3)c(=O)oc2c1C)c1ccc(Br)cc1", "technique": "MTT", "concentration": "25 µg/mL", "measurement": "viability", "value": "44.2%"}
{"SMILES": "CC(=NNC(=O)c1ccccc1O)c1ccc(Nc2nnc(-c3ccc(Cl)cc3)c3ccccc23)cc1", "technique": "MTT", "concentration": "2.5 µM", "measurement": "cell death", "value": "62.1%"}
{"SMILES": "Cc1ccc(-c2cc(-c3c(Cl)cccc3Cl)c3c(=O)[nH]c(=O)[nH]c3n2)cc1", "technique": "MTT", "time": "48 h", "measurement": "IC50", "value": "42.7 µM"}
{"SMILES": "CC(=O)c1nn(-c2ccccc2Cl)/c(=N/N=C(\\C)c2ccc(NC(=O)c3ccccc3)cc2)s1", "technique": "MTT", "concentration": "2.5 µM", "measurement": "viability", "value": "6.09%"}
{"SMILES": "CC(=NNC(=S)Nc1ccccc1)c1ccc(Nc2nnc(-c3ccc(Cl)cc3)c3ccccc23)cc1", "technique": "MTT", "concentration": "1.25 µM", "measurement": "cell death", "value": "50%"}
{"SMILES": "COc1ccc(-c2cc(-c3ccc(C)cc3)nc3c2c(=O)n(C)c(=O)n3C)cc1OC", "technique": "MTT", "time": "48 h", "measurement": "IC50", "value": "32.5 µM"}
{"SMILES": "CCOC(=O)c1nn(-c2cccc(Cl)c2)/c(=N/N=C(\\C)c2ccc(NC(=O)c3ccc(Cl)cc3)cc2)s1", "technique": "MTT", "concentration": "0.625 µM", "measurement": "viability", "value": "2.86%"}
{"SMILES": "COc1ccc(-c2cc(-c3ccc(OC)cc3)c3c(=O)n(C)c(=O)n(C)c3n2)cc1", "technique": "MTT", "time": "48 h", "measurement": "IC50", "value": "17.3 µM"}
{"SMILES": "CCOC(=O)c1nn(-c2cccc(Cl)c2)/c(=N/N=C(\\C)c2ccc(NC(=O)c3ccccc3)cc2)s1", "technique": "MTT", "concentration": "0.312 µM", "measurement": "viability", "value": "3.54%"}
{"SMILES": "CC(=NNC(=O)c1cccnc1)c1ccc(Nc2nnc(-c3ccc(Cl)cc3)c3ccccc23)cc1", "technique": "MTT", "concentration": "0.625 µM", "time": "24 h", "measurement": "viability", "value": "49.9%"}
{"SMILES": "C=CC(=O)NC1CCN(c2ncc3ncnc(Nc4ccc(Oc5ccc6c(c5)ncn6C)c(C)c4)c3n2)CC1", "measurement": "EC50", "value": "0.335 µM"}
